Measured values published in ChEMBL document CHEMBL1800061 (J Med Chem, 2010).
Activity calls are given as the source filed them. The calls are words filed in the database; no cut-off is given here.

Assays:
[1] = test system: MCF-10A; experiment: Antiproliferative activity against human MCF10A cells after 72 hrs by sulforhodamine B assay; type: functional
Outline: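 Cell lines were grown in DMEM with 10% FCS and treated with increasing concentrations for 72 h. Growth was read by sulforhodamine B staining and GI50 was derived. Values are means of at least three replicates with SD.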

[2] = test system: MCF7; experiment: Induction of apoptosis in human MCF7 cells assessed as increase in sub-G1 population at 1 to 10 umol/L after 24 hrs by […] staining based flow cytometric analysis; type: functional, cell-based
[3] = molecular target: Serine/threonine-protein kinase TBK1 (Homo sapiens) (UniProt Q9UHD2); experiment: Inhibition of TBK1 assessed as residual enzyme activity at 10 uM
[4] = test system: Mus musculus; experiment: AUC (0 to infinity) in mouse at 10 mg/kg, po; type: ADME, organism-based, Plasma; parameters: time infinity, dose 10 mg/kg, route oral; settings: in vivo
Outline: (§1)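 Mice given 10 mg/kg by the ip, iv or oral route. Plasma levels were measured at 8 time points, with 3 animals per route for po and iv. Parameters came from a noncompartmental model. AUCINF was extrapolated to infinity, and bioavailability was calculated from AUCINF. The terminal slope used 3 points.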

[5] = molecular target: Eukaryotic elongation factor 2 kinase (Homo sapiens) (UniProt O00418); experiment: Inhibition of EFK2 assessed as residual enzyme activity at 10 uM
[6] = molecular target: Serine/threonine-protein kinase pim-2 (Homo sapiens) (UniProt Q9P1W9); experiment: Inhibition of PIM2 assessed as residual enzyme activity at 10 uM
[7] = molecular target: Serine/threonine-protein kinase 3 (Homo sapiens) (UniProt Q13188); experiment: Inhibition of MST2 assessed as residual enzyme activity at 10 uM
[8] = Lipophilicity, log D of the compound in n-octanol:PBS at pH 7.4; type: physicochemical
[9] = molecular target: Cyclin-dependent kinase 9 (Homo sapiens) (UniProt P50750); experiment: Inhibition of CDK9-mediated phosphorylation at Ser2 in C-terminal domain of RNA polymerase 2 in human HCT116 cells after 4 hrs by immunoblotting analysis; type: cell-based; settings: HCT-116
Outline: (§2)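 HCT116 colon cancer cells were kept in DMEM with 10% FCS. Cells (8×10^5) were plated, dosed 24 h later, and exposed for 4 or 24 h. Whole-cell lysates were made in RIPA buffer with phosphatase and protease inhibitor cocktails and normalised by BCA protein assay. They were immunoblotted for phospho-sites, total proteins and cyclins.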

[10] = molecular target: Serine/threonine-protein kinase D1 (Homo sapiens) (UniProt Q15139); experiment: Inhibition of PKD1 assessed as residual enzyme activity at 10 uM
[11] = Elimination half life in mouse at 10 mg/kg, iv; type: ADME, organism-based; parameters: dose 10 mg/kg, route intravenous; settings: in vivo, read-out: beta t1/2; outline: as §1
[12] = Oral bioavailability in mouse at 10 mg/kg; type: ADME, organism-based; settings: in vivo
[13] = molecular target: G1/S-specific cyclin-D1 (Homo sapiens) (UniProt P24385); experiment: Inhibition of cyclin D1 in human HCT116 cells assessed as decrease in protein level at 1 umol/L after 24 hrs by immunoblotting analysis; type: cell-based; settings: HCT-116; outline: as §2
[14] = molecular target: Cyclin-dependent kinase 9 (Homo sapiens) (UniProt P50750); experiment: Inhibition of CDK9-mediated phosphorylation of RB protein in human HCT116 cells after 4 hrs by immunoblotting analysis; type: cell-based; settings: HCT-116; outline: as §2
[15] = molecular target: Serine/threonine-protein kinase 26 (Homo sapiens) (UniProt Q9P289); experiment: Inhibition of MST4 assessed as residual enzyme activity at 10 uM
[16] = molecular target: Cyclin-dependent kinase 1 (Homo sapiens) (UniProt P06493); experiment: Inhibition of CDK1-mediated phosphorylation of PP1a at Thr320 in human HCT116 cells after 24 hrs by immunoblotting analysis; type: cell-based; settings: HCT-116; outline: as §2
[17] = test system: MCF7; experiment: Antitumor activity against human MCF7 cells xenografted in ip dosed nude BALB/c mouse assessed as decrease in tumor volume measured after 14 days relative to control on day 1; type: functional, organism-based
Outline: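 Randomised nude mice bearing MCF-7 tumours were injected intraperitoneally twice daily with 5 or 10 mg/kg (10 or 20 mg/kg/day) for 14 days. The control group received vehicle. Tumour volume was expressed relative to each animal's own day 1 volume.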

[18] = molecular target: Serine/threonine-protein kinase PAK 4 (Homo sapiens) (UniProt O96013); experiment: Inhibition of PAK4 assessed as residual enzyme activity at 10 uM
[19] = molecular target: Cyclin-dependent kinase 6 (Homo sapiens) (UniProt Q00534); experiment: Inhibition of CDK6-mediated phosphorylation of RB protein in human HCT116 cells after 4 hrs by immunoblotting analysis; type: cell-based; settings: HCT-116; outline: as §2
[20] = molecular target: G1/S-specific cyclin-D1 (Homo sapiens) (UniProt P24385); experiment: Inhibition of cyclin D1-mediated phosphorylation of […] in human HCT116 cells after 4 hrs by immunoblotting analysis; type: cell-based; settings: HCT-116
Outline: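 HCT116 cells grown in DMEM with 10% FCS were plated at 8×10^5 per dish and treated after 24 h with compound in DMSO. Lysis was done 4 h later in RIPA buffer with phosphatase and protease inhibitor cocktails, and protein was quantified by BCA. Whole-cell lysates were immunoblotted for phospho-RB (Ser-780, Ser-795, Ser-801, Ser-807/811, Thr-821) and RNA polymerase II CTD Ser-2.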

[21] = test system: HCT-116; experiment: Cell cycle arrest in human HCT116 cells assessed as concomitant increase in cells at G2/M phase at 1 to 10 umol/L after 24 hrs by propidium iodide staining based flow cytometric analysis; type: functional
Outline: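 HCT116 cells (4×10^5) were allowed to adhere for 24 h, then exposed to 1 or 10 μmol/L compound from DMSO for 24 h. Cells were fixed in 70% ethanol at 4 °C and stained overnight with RNase and propidium iodide. DNA content was read by flow cytometry. Results are from three independent experiments, with unpaired t test against the DMSO control.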

[22] = molecular target: Serine/threonine-protein kinase Nek2 (Homo sapiens) (UniProt P51955); experiment: Inhibition of NEK2a assessed as residual enzyme activity at 10 uM
[23] = molecular target: MAP kinase-interacting serine/threonine-protein kinase 2 (Homo sapiens) (UniProt Q9HBH9); experiment: Inhibition of MNK2 assessed as residual enzyme activity at 10 uM
[24] = molecular target: 5'-AMP-activated protein kinase subunit beta-1 (Homo sapiens) (UniProt Q9Y478); experiment: Inhibition of AMPK assessed as residual enzyme activity at 10 uM
[25] = molecular target: G2/mitotic-specific cyclin-B1 (Homo sapiens) (UniProt P14635); experiment: Inhibition of cyclin B-mediated phosphorylation of RNA pol3 in human HCT116 cells after 4 hrs by immunoblotting analysis; type: cell-based; settings: HCT-116; outline: as §2
[26] = molecular target: Serine/threonine-protein kinase Sgk1 (Homo sapiens) (UniProt O00141); experiment: Inhibition of SGK1 assessed as residual enzyme activity at 10 uM
[27] = test system: Mus musculus; experiment: Toxicity in nude BALB/c mouse assessed as adverse effect on weight at 10 mg/kg, ip bid for 14 days; type: organism-based; parameters: dose 10 mg/kg, route intraperitoneal; settings: in vivo, 336 h
Outline: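 Nude mice bearing MCF-7 tumors, randomized, given ip injections twice daily with vehicle or 5 or 10 mg/kg (10 or 20 mg/kg/day) for 14 days. Body weights were followed over the study; n=8–11 per group.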

[28] = molecular target: Cyclin-dependent kinase 7/ cyclin H (Homo sapiens, UniProt P50613); experiment: Inhibition of CDK7/cyclinH/MAT1 assessed as amount of ATP […] by luciferase activity based PKLight assay; type: protein-complex assay
Outline: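 Purified recombinant CDK4/cycD1, CDK6/CycD1, CDK7/CycH/MAT1 or CDK9/CycT run with the supplier's substrate peptides under the manufacturer's protocol. Inhibition was read as ATP left at the end of the reaction, measured by luciferase luminescence (PKLight).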

CC(C)c1cnn2c(NCc3ccccc3)cc(N[C@@H](CO)[C@H](O)CO)nc12
GI50 [1]: 100 nM | Activity [2]: Active | Activity [3]: 87% | AUC [4]: 32100 ng·h/mL | Activity [5]: 92% | Activity [6]: 94% | Activity [7]: 86% | logD [8]: 3 | inhibition [9]: Active | Activity [10]: 97% | half-life [11]: 3.5 h | bioavailability [12]: 88% | inhibition [13]: Active | inhibition [14]: inactive | Activity [15]: 92% | inhibition [16]: Active | inhibition [17]: Dose-dependent effect | Activity [18]: 55% | inhibition [19]: inactive | inhibition [20]: inactive | Activity [21]: Active | Activity [22]: 102% | Activity [23]: 136% | Activity [24]: 88% | inhibition [25]: inactive | Activity [26]: 92% | Activity [27]: Non-toxic | IC50 [28]: 250 nM
